“Also recorded” adds a separate entry of the source. Where two headings read alike, the source gives them in different places.

The subject of one data set is T. cruzi amastigotes. Briefly: Intracellular T. cruzi amastigote assay in Vero cells. To be noted: for EC50: Trypanosoma cruzi, Vero; for Tc pEC50: T. cruzi amastigote cultures in Vero cells, mean of three or more EC50 determinations ± standard deviation. It counts as cell-based, Trypanosoma cruzi. In a few lines:
(§1)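 Intracellular T. cruzi amastigotes cultured in Vero host cells, with the host Vero cells read in parallel. pEC50 is the mean of independent EC50 determinations: three or more ± standard deviation, or for some compounds two ± range.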

The next data set has as its system Vero cells. Briefly: Host Vero cell toxicity counter-read of the amastigote assay. It counts as cell-based. In short, it runs like this: as §1
A further data set has as its target TcCYP51 (Trypanosoma cruzi, UniProt Q7Z1V1). Briefly: TcCYP51 counter-screen. To be noted: for TcCYP51 inhibition: result in words. It counts as biochemical, T. cruzi.
Another data set deals with T. cruzi. Briefly: T. cruzi cytostatic/cytocidal assay. In kind it is cell-based, Trypanosoma cruzi. To be noted: cytocidal versus cytostatic behaviour.
Data set [1] is described as follows: Intrinsic clearance in mouse liver microsomes. It counts as in vitro ADME. To be noted: result in words.
Setting [2] is: host Vero cells, mean of three or more EC50 determinations ± standard deviation.

Chain of TcCYP51 (Q7Z1V1 whole entry): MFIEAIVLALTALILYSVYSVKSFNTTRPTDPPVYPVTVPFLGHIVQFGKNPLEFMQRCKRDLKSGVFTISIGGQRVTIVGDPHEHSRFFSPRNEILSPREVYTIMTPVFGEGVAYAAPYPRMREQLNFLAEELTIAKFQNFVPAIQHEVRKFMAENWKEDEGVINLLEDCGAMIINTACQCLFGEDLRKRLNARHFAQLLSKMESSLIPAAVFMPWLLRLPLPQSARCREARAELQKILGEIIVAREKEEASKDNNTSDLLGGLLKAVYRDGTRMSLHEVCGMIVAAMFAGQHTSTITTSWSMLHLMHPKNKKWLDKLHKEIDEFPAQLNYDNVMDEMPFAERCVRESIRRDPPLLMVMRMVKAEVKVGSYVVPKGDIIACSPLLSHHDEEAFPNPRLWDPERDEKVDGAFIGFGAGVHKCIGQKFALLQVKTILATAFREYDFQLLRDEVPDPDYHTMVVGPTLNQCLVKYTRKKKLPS

`COc1cc(Nc2nc(C(=O)N3CCCC3)cc(N(C)C)n2)ccc1F` [Compound 18e]: the EC50 in the data set with T. cruzi amastigotes (read-out: Tc pEC50 (converted)) is 31600 nM.
For `COc1cc(Nc2nc(C)cc(N(C)C)n2)ccc1F` [Compound 4d], the “Vero pEC50” value in the data set on Vero cells (setting [2]) is listed as 4.5 ± 0.1. Further, on TcCYP51, the TcCYP51 inhibition result is recorded as “did not inhibit TcCYP51”. For the same molecule, the Cytocidal entry in the data set on T. cruzi is on record as “cytocidal”. The “Tc pEC50” value in the data set with T. cruzi amastigotes came to 6.4 ± 0.3.
On to `COc1cc(OC)cc(C(=O)Nc2ccc(Nc3nc(C)cc(N(C)C)n3)cc2)c1` [Compound 1], for which the “Vero pEC50” value in the data set with Vero cells (Table 2: host Vero cells, mean of two EC50 determinations ± range (1, 4b: ± standard deviation from > 2 determinations)) stood at 5.2 ± 0.3. Moreover, the “stability in mouse liver microsomes (MLM)” value in data set [1] is “stable”. Moreover, the EC50 is more than 10000 nM on TcCYP51 and 126 nM with T. cruzi amastigotes (read-out: pEC50 against T. cruzi parasites (converted)). In addition, in the data set on T. cruzi, the Cytocidal entry was “cytocidal behavior”.
For the molecule `COc1cc(Nc2nc(C)cc(N3CCCC3)n2)ccc1F` [Compound 13b], in the data set on T. cruzi amastigotes (read-out: Tc pEC50 (converted)), the EC50 is 316 nM.
With `Cc1cc(N(C)C)nc(Nc2ccc(C(=O)N3CCCCC3)cc2)n1` [Compound 5a], in the data set on Vero cells (at the top concentration tested (50 μM)), the “toxicity against the host cells” value is “no toxicity”. Besides, in the data set with T. cruzi amastigotes (read-out: Tc pEC50 (converted)), the EC50 was 2000 nM.
In the case of `COc1cc(OC)cc(C(=O)N[C@H]2CC[C@H](Nc3nc(C)cc(N(C)C)n3)CC2)c1` [Compound 8b], on TcCYP51, the TcCYP51 inhibition result is recorded as “no activity versus TcCYP51”. Besides, the Cytocidal entry with T. cruzi is reported as “cytocidal”.
`COc1cc(Nc2cc(C)nc(NCc3ccccc3)n2)ccc1F` [Compound 17c]: in the data set on T. cruzi, the Cytocidal result is listed as “cytostatic behavior; also recorded: no longer cytocidal”. Also, the EC50 in the data set with T. cruzi amastigotes (read-out: Tc pEC50 (converted)) was 79.4 nM.
Turning to `Cc1cc(N(C)C)nc(NCc2ccccc2)n1` [Compound 6a], the “Vero pEC50” value in the data set on Vero cells (setting [2]) is less than 4.3. Also, on TcCYP51, the TcCYP51 inhibition result is “did not inhibit TcCYP51”. In the data set with T. cruzi, the Cytocidal entry was “cytocidal”. Besides, in the data set with T. cruzi amastigotes, the “Tc pEC50” value is recorded as 5.5 ± 0.3. The EC50 with T. cruzi amastigotes (read-out: Tc pEC50 (converted)) was 3160 nM.
Take `Cc1cc(N(C)C)nc(NC2CCN(C(=O)Cc3ccc(F)cc3F)CC2)n1` [Compound 6e]: the EC50 in the data set on T. cruzi amastigotes (read-out: Tc pEC50 (converted)) was 3160 nM.
On the same count and under the same terms, under `COc1cc(Nc2nc(C(C)C)cc(N(C)C)n2)ccc1F` [Compound 18c] stands 2000 nM.

These data come from PMC6970618 (Bioorganic & medicinal chemistry letters, 2018).
